Results reported in ChEMBL document CHEMBL4312000, “Discovery of coumarin-derived imino sulfonates as a novel class of potential cardioprotective agents” (Eur J Med Chem, 2019).
The source made the active and inactive calls. The rule behind the calls is not given here.

test system: H9c2; experiment: Inhibition of H2O2-induced ROS accumulation in rat H9c2 cells at 10 uM incubated for 24 hrs followed by H2O2 stimulation and measured after 2 hrs by DHE staining based fluorescence microscopy; format: functional, cell-based; details: not given
How it was run: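 H9c2 cells at 2.5×10^5 cells/well attached overnight, were preincubated 24 h with 10 µM, then given H2O2 (250 µM) for 2 h. Dihydroethidium (5 µM) was loaded for 30 min at 37 °C. Ethidium fluorescence (ex 488/em […] nm) was imaged by fluorescence microscopy at 200×.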

| SMILES | inhibition |
| --- | --- |
| O=S1(=O)N=Cc2ccc(Cl)cc2O1 | Active |

test system: H9c2; experiment: Cardioprotective activity against rat H9c2 cells assessed as reduction in H2O2-induced cell death at 20 uM incubated for 24 hrs followed by H2O2 stimulation and measured after 2 hrs by MTT assay; format: functional, cell-based; details: not given
How it was run: (§1)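 Serum-starved H9c2 cells in DMEM/F12 with 10% FBS were seeded at 5×10^3 cells/well and attached overnight. They were pretreated 24 h with compound at 2.5, 5, 10 or 20 µM, then exposed to 250 µM H2O2 for 2 h. MTT (4 mg/mL) ran 4 h at 37 °C, formazan was dissolved in DMSO, and OD was read at 490 nm. Viability is % of untreated control, from three independent experiments, mean ± SD.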

| SMILES | Activity |
| --- | --- |
| O=S1(=O)N=Cc2ccc(F)cc2O1 | Active |
| CCN(CC)c1ccc2c(c1)OS(=O)(=O)N=C2 | Active |
| Cc1ccc2c(c1)OS(=O)(=O)N=C2 | Active |
| O=S1(=O)N=Cc2cccc(Cl)c2O1 | Active |
| O=S1(=O)N=Cc2cc(Cl)ccc2O1 | Active |
| COc1ccc2c(c1)C=NS(=O)(=O)O2 | Active |
| COc1cccc2c1OS(=O)(=O)N=C2 | Active |
| O=S1(=O)N=Cc2cccc(F)c2O1 | Active |
| O=S1(=O)N=Cc2ccc(Cl)cc2O1 | Active |
| O=S1(=O)N=Cc2ccccc2O1 | Active |
| O=S1(=O)N=Cc2c(ccc3ccccc23)O1 | Active |
| O=S1(=O)N=Cc2cc(Br)ccc2O1 | Active |
| CC(C)(C)c1cccc2c1OS(=O)(=O)N=C2 | inactive |
| O=S1(=O)N=Cc2c(F)cccc2O1 | Active |
| Cc1ccc2c(c1)C=NS(=O)(=O)O2 | Active |
| COc1ccc2c(c1)OS(=O)(=O)N=C2 | Active |
| O=c1cc(-c2ccc(O)c(O)c2)oc2cc(O)cc(O)c12 | Active |

target: T1, Nuclear factor erythroid 2-related factor 2 (Rattus norvegicus) (UniProt O54968); experiment: Activation of Nrf2 in rat H9c2 cells assessed as induction of Nrf2 nuclear translocation incubated for 24 hrs followed by H2O2 stimulation and measured after 2 hrs by Western blot analysis; format: cell-based; details: not given
T1 sequence (whole entry): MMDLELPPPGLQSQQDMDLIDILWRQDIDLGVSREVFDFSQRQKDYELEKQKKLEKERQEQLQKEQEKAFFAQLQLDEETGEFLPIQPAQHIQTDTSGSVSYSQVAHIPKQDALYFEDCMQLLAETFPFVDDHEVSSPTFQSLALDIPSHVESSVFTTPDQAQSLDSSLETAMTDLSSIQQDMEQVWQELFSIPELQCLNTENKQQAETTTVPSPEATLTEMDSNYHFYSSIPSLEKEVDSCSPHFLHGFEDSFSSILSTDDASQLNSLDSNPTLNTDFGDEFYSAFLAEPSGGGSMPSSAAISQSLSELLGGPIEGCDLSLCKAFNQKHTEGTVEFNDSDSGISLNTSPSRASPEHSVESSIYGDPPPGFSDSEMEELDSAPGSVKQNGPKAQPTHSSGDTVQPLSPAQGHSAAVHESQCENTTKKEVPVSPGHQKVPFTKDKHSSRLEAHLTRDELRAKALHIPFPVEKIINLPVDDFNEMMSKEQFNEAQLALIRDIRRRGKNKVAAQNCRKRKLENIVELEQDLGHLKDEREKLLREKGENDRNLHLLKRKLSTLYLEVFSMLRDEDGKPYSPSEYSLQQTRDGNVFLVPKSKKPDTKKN

| SMILES | Activity |
| --- | --- |
| O=S1(=O)N=Cc2ccc(Cl)cc2O1 | Dose-dependent effect |

test system: H9c2; experiment: Cardioprotective activity against rat H9c2 cells assessed as reduction in H2O2-induced LDH release at 20 uM incubated for 24 hrs followed by H2O2 stimulation and measured after 2 hrs by LDH release assay; format: functional, cell-based; details: not given
How it was run: (§2)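 Cells were cultured in DMEM/F12 with 10% FBS and serum-starved, then pre-incubated 24 h with compound at 10 or 20 µM before 2 h with 250 µM H2O2. LDH release rate was measured with a cytotoxicity detection kit by absorbance at 490 nm. Three independent experiments, mean ± SD, one-way ANOVA with Tukey test.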

| SMILES | Activity |
| --- | --- |
| O=S1(=O)N=Cc2ccc(F)cc2O1 | Active |
| O=S1(=O)N=Cc2ccc(Cl)cc2O1 | Active |
| O=S1(=O)N=Cc2cc(Br)ccc2O1 | Active |

target: T1, Nuclear factor erythroid 2-related factor 2 (Rattus norvegicus); experiment: Activation of Nrf2 in rat H9c2 cells assessed as induction of Nrf2 nuclear translocation at 10 uM incubated for 24 hrs followed by H2O2 stimulation and measured after 2 hrs by Western blot analysis; format: cell-based; details: not given

| SMILES | Activity |
| --- | --- |
| O=S1(=O)N=Cc2ccc(Cl)cc2O1 | Active |
| O=c1cc(-c2ccc(O)c(O)c2)oc2cc(O)cc(O)c12 | Active |

target: T1, Nuclear factor erythroid 2-related factor 2 (Rattus norvegicus); experiment: Activation of Nrf2 in rat H9c2 cells assessed as upregulation of NQO1 incubated for 24 hrs followed by H2O2 stimulation and measured after 2 hrs by Western blot analysis; format: cell-based; details: not given

| SMILES | Activity |
| --- | --- |
| O=S1(=O)N=Cc2ccc(Cl)cc2O1 | Dose-dependent effect |

test system: H9c2; experiment: Increase in H2O2-induced Nrf2 expression in rat H9c2 cells at 20 uM incubated for 24 hrs followed by H2O2 stimulation and measured after 2 hrs by Western blot analysis; format: functional, cell-based; details: not given
How it was run: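 Pretreatment was 20 µM for 24 h, then 250 µM H2O2 for 2 h. Cytoplasmic and nuclear fractions were extracted for Western blot: 5% milk/TBS-0.1% Tween blocking 2 h, primary antibodies overnight at 4 °C, HRP anti-rabbit secondary (1:5000) 2 h. Signals were normalised to Lamin B1 (nuclear) or GAPDH (cytoplasmic), n=3, mean ± SD.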

| SMILES | Activity |
| --- | --- |
| O=S1(=O)N=Cc2ccc(Cl)cc2O1 | Active |

test system: H9c2; experiment: Cardioprotective activity against rat H9c2 cells assessed as reduction in H2O2-induced LDH release at 10 uM incubated for 24 hrs followed by H2O2 stimulation and measured after 2 hrs by LDH release assay; format: functional, cell-based; details: not given; how it was run: as §2

| SMILES | Activity |
| --- | --- |
| O=S1(=O)N=Cc2ccc(F)cc2O1 | inactive |
| O=S1(=O)N=Cc2ccc(Cl)cc2O1 | Active |
| O=S1(=O)N=Cc2cc(Br)ccc2O1 | inactive |

test system: H9c2; experiment: Cardioprotective activity against rat H9c2 cells assessed as reduction in H2O2-induced cell death at 10 uM incubated for 24 hrs followed by H2O2 stimulation and measured after 2 hrs by MTT assay; format: functional, cell-based; details: not given; how it was run: as §1

| SMILES | Activity |
| --- | --- |
| O=S1(=O)N=Cc2ccc(F)cc2O1 | Active |
| O=S1(=O)N=Cc2ccc(Cl)cc2O1 | Active |
| O=S1(=O)N=Cc2cc(Br)ccc2O1 | Active |
| O=c1cc(-c2ccc(O)c(O)c2)oc2cc(O)cc(O)c12 | Active |

test system: H9c2; experiment: Cytotoxicity against rat H9c2 cells assessed as reduction in cell viability at 0.1 to 100 uM incubated for 24 hrs by MTT assay; format: cell-based; details: h9c2, 24 h
How it was run: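 H9c2 cells were seeded at 5×10^3 cells/well, attached overnight and given compound at 0.1, 1, 10 or 100 µM for 24 h, with 0.01% DMSO medium as control. Compounds were DMSO stocks diluted in medium. MTT (4 mg/mL, 4 h, 37 °C) was read at OD 490 nm after DMSO solubilisation. Viability is % of control, from three experiments.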

| SMILES | Activity |
| --- | --- |
| O=S1(=O)N=Cc2ccc(F)cc2O1 | Non-Toxic |
| O=S1(=O)N=Cc2ccc(Cl)cc2O1 | Non-Toxic |
| O=S1(=O)N=Cc2cc(Br)ccc2O1 | Non-Toxic |

target: T1, Nuclear factor erythroid 2-related factor 2 (Rattus norvegicus); experiment: Activation of Nrf2 in rat H9c2 cells assessed as upregulation of NQO1 at 10 uM incubated for 24 hrs followed by H2O2 stimulation and measured after 2 hrs by Western blot analysis; format: cell-based; details: not given

| SMILES | Activity |
| --- | --- |
| O=S1(=O)N=Cc2ccc(Cl)cc2O1 | Active |
| O=c1cc(-c2ccc(O)c(O)c2)oc2cc(O)cc(O)c12 | Active |

target: T1, Nuclear factor erythroid 2-related factor 2 (Rattus norvegicus); experiment: Activation of Nrf2 in rat H9c2 cells assessed as upregulation of HO1 at 10 uM incubated for 24 hrs followed by H2O2 stimulation and measured after 2 hrs by Western blot analysis; format: cell-based; details: not given

| SMILES | Activity |
| --- | --- |
| O=S1(=O)N=Cc2ccc(Cl)cc2O1 | Active |
| O=c1cc(-c2ccc(O)c(O)c2)oc2cc(O)cc(O)c12 | Active |

test system: H9c2; experiment: Cardioprotective activity against rat H9c2 cells assessed as reduction in H2O2-induced cell death at 5 uM incubated for 24 hrs followed by H2O2 stimulation and measured after 2 hrs by MTT assay; format: functional, cell-based; details: not given; how it was run: as §1

| SMILES | Activity |
| --- | --- |
| O=S1(=O)N=Cc2ccc(Cl)cc2O1 | Active |

target: T1, Nuclear factor erythroid 2-related factor 2 (Rattus norvegicus); experiment: Activation of Nrf2 in rat H9c2 cells assessed as upregulation of HO1 incubated for 24 hrs followed by H2O2 stimulation and measured after 2 hrs by Western blot analysis; format: cell-based; details: not given

| SMILES | Activity |
| --- | --- |
| O=S1(=O)N=Cc2ccc(Cl)cc2O1 | Dose-dependent effect |

test system: H9c2; experiment: Cardioprotective activity against rat H9c2 cells assessed as reduction in H2O2-induced cell death at 2.5 uM incubated for 24 hrs followed by H2O2 stimulation and measured after 2 hrs by MTT assay; format: functional, cell-based; details: not given; how it was run: as §1

| SMILES | Activity |
| --- | --- |
| O=S1(=O)N=Cc2ccc(F)cc2O1 | inactive |
| O=S1(=O)N=Cc2ccc(Cl)cc2O1 | inactive |
| O=S1(=O)N=Cc2cc(Br)ccc2O1 | inactive |
| O=c1cc(-c2ccc(O)c(O)c2)oc2cc(O)cc(O)c12 | inactive |
